Reference: ChEMBL document CHEMBL1130979, “Synthesis, X-ray crystal structure, and biological activity of FR186054, a novel, potent, orally active inhibitor of acyl-CoA:cholesterol O-acyltransferase (ACAT) bearing a pyrazole ring” (Bioorg Med Chem Lett, 1998)

Tests used:
Format in all cases: functional
[1] = system: Rattus norvegicus; test: Hypocholesterolemic activity by administration of gavage in PEG400 as a vehicle in cholesterol-fed rats; settings: po
How it was run: (§1)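 Male rats (n = 4) made hypercholesterolemic on diet with 1% cholesterol and 0.5% cholic acid for 2 days. Compound then dissolved in PEG400 and given orally by gavage once daily in the evening for 3 days, cholesterol-enriched diet continued. Plasma total cholesterol measured; ED50 = dose lowering plasma total cholesterol by 50% of control.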

[2] = system: Rattus norvegicus; test: Hypocholesterolemic activity to reduce plasma total cholesterol level by 50% after dietary administration in cholesterol-fed rats; settings: feed or water
How it was run: (§2)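 Male rats (n = 4) received compound admixed in diet supplemented with 1% cholesterol and 0.5% cholic acid for 7 days. Plasma total cholesterol then measured, percent change vs control calculated. Reported as percent reduction at the dose given or as ED50 (dose lowering total cholesterol by 50%). Significance by unpaired two-tailed Student's t-test.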

[3] = system: Rattus norvegicus; test: Hypocholesterolemic activity by administration of gavage in PEG400 as a vehicle in cholesterol-fed rats.; settings: po; how it was run: as §1
[4] = system: Rattus norvegicus; test: Percent reduction in total cholesterol at greater than 1 mg/kg dose; how it was run: as §2
[5] = system: Rattus norvegicus; test: Percent reduction in total cholesterol at less than 0.1 mg/kg dose; how it was run: as §2

**Q.** Which results are given for O=C(Nc1c(F)cc(F)cc1F)N(Cc1ccccc1)Cc1cccc(-c2cc[nH]n2)c1?
**A.** ED50 [1]: 8.6 mg/kg; ED50 [2]: 0.096 mg/kg

**Q.** CCCCCCCN(Cc1ccc(CC(C)(C)C)cc1)C(=O)Nc1ccc(F)cc1F [CL-277082] was tested. Which ED50 [2] did it give?
**A.** Its ED50 is 5 mg/kg.

**Q.** How did the ED50 [2] turn out when CSc1cc(C)nc(SC)c1NC(=O)N(Cc1ccccc1)Cc1cccc(-c2cc[nH]n2)c1 was run?
**A.** The ED50 was 0.046 mg/kg.

**Q.** And the ED50 [3]?
**A.** The ED50 was 0.44 mg/kg.

**Q.** Cc1cc(C)c(NC(=O)N(Cc2ccccc2)Cc2cccc(-c3cc[nH]n3)c2)c(C)c1 was tested. Which ED50 [2] did it give?
**A.** Its ED50 is over 1 mg/kg.

**Q.** And the Reduction [4]?
**A.** The Reduction was 36%.

**Q.** Which results are given for CSc1cc(C)nc(SC)c1NC(=O)N(Cc1ccc(N(C)C)cc1)Cc1cccc(-c2cc[nH]n2)c1?
**A.** ED50 [2]: < 0.1 mg/kg; Reduction [5]: 61%

**Q.** What does the source list for CSc1cc(C)nc(SC)c1NC(=O)N(Cc1ccc(F)cc1)Cc1cccc(-c2cc[nH]n2)c1?
**A.** ED50 [2]: < 0.1 mg/kg; Reduction [5]: 66%

**Q.** COc1ccc(CN(Cc2cccc(-c3cc[nH]n3)c2)C(=O)Nc2c(SC)cc(C)nc2SC)cc1 was tested. Which ED50 [2] did it give?
**A.** Its ED50 is under 0.1 mg/kg.

**Q.** What about the Reduction [5] of the same molecule?
**A.** Its Reduction is 81%.
